What all share (type): functional, organism-based
In experiment [1] the test system is Plasmodium falciparum. The experiment is described as follows: Antimalarial activity against Plasmodium falciparum W2 as reduced [3H]hypoxanthine uptake after 72 hrs.
The test system of experiment [2] is Plasmodium falciparum. Briefly: (§1) In vitro antimalarial activity against Plasmodium falciparum D6 after 72 hrs in SYBR green fluorescence assay. The settings on record: D6, 72 h. The gist of the method:
(§2)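 P. falciparum D6 or W2 at late-ring/early-trophozoite stage, conditioned 3–4 days in the test medium (TCM, TCMA with Albumax I in place of plasma, FAF folic acid/pABA-free, or FAFA). Cultured 72 h at 37°C (5% CO₂, 5% O₂, N₂) with 11 twofold drug dilutions, 1% parasitemia, 2% hematocrit. SYBR green I lysis buffer added, 1 h at room temperature, RFU read. Plate-edge wells excluded.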

In experiment [3] the test system is Plasmodium falciparum. The experiment is described as follows: (§3) In vitro antimalarial activity against Plasmodium falciparum W2 after 72 hrs in SYBR green fluorescence assay. Conditions: W2, 72 h.
The subject of experiment [4] is Plasmodium falciparum. The description is as §3. The settings on record: W2, 72 h. The source holds these as a separate data set.
Experiment [5] relates to Plasmodium falciparum. Briefly: Antimalarial activity against Plasmodium falciparum D6 as reduced [3H]hypoxanthine uptake after 72 hrs.
Experiment [6] concerns Plasmodium falciparum. Described as §1. Conditions: D6, 72 h. In a few lines:
as §2
This is another data set of the same source.

Experiment [7] deals with Plasmodium falciparum. The experiment is described as §3. The settings on record: W2, 72 h. In a few lines:
as §2
This is another data set of the same source.

Experiment [8] has as its system Plasmodium falciparum. Described as §1. The settings on record: D6, 72 h. The gist of the method: as §2
The source holds these as a separate data set.

In experiment [9] the test system is Plasmodium falciparum. Briefly: In vitro antimalarial activity against Plasmodium falciparum D6 after 72 hrs by SYBR green fluorescence assay. The settings on record: D6, 72 h. In a few lines:
as §2

Experiment [10] has as its system Plasmodium falciparum. The experiment is described as follows: In vitro antimalarial activity against Plasmodium falciparum W2 after 72 hrs by SYBR green fluorescence assay. Conditions: W2, 72 h. The gist of the method: as §2

In brackets after ≈: the same amount, converted by molar mass.

For `C[C@@H]1CC[C@H]2[C@@H](C)C(=O)O[C@@H]3O[C@@]4(C)CC[C@@H]1[C@]32OO4` [ARTEMISININ], the IC50 (in general, the concentration that gives 50% inhibition) with Plasmodium falciparum [1] worked out at 0.0017 µg/mL (≈ 0.00602 µM); in the experiment on Plasmodium falciparum [2], 0.0016 µg/mL (≈ 0.00567 µM); in the experiment with Plasmodium falciparum [3], 0.0012 µg/mL (≈ 0.00425 µM); in the experiment on Plasmodium falciparum [4], 0.0011 µg/mL (≈ 0.0039 µM); with Plasmodium falciparum [5], 2.4 ng/mL (≈ 0.0085 µM); with Plasmodium falciparum [6], 0.00125 µg/mL (≈ 0.00443 µM). Moreover, half-maximal inhibition in the experiment on Plasmodium falciparum [7] (IC50) required 0.001 µg/mL (≈ 0.00354 µM).
On to `Nc1ccc(S(=O)(=O)c2ccc(N)cc2)cc1` [DAPSONE], for which the IC50 with Plasmodium falciparum [1] came to 0.124 µg/mL (≈ 0.5 µM); with Plasmodium falciparum [2], 0.0102 µg/mL (≈ 0.0411 µM); with Plasmodium falciparum [3] it was 0.156 µg/mL (≈ 0.629 µM); in the experiment on Plasmodium falciparum [4] it was 0.242 µg/mL (≈ 0.973 µM); in the experiment on Plasmodium falciparum [5], 2.9 ng/mL (≈ 0.0117 µM); in the experiment with Plasmodium falciparum [8], 0.0031 µg/mL (≈ 0.0125 µM).
As to `COc1ncnc(NS(=O)(=O)c2ccc(N)cc2)c1OC` [SULFADOXINE], the IC50 turned out to be 1.11 µg/mL (≈ 3.59 µM) in the experiment on Plasmodium falciparum [1]; 0.0024 µg/mL (≈ 0.00773 µM) in the experiment with Plasmodium falciparum [2]; 1.64 µg/mL (≈ 5.29 µM) with Plasmodium falciparum [3]; 2.42 µg/mL (≈ 7.79 µM) in the experiment with Plasmodium falciparum [4]; 16 ng/mL (≈ 0.0516 µM) in the experiment with Plasmodium falciparum [5]; 0.0105 µg/mL (≈ 0.0338 µM) in the experiment with Plasmodium falciparum [8].
For `O[C@@H](c1cc(C(F)(F)F)nc2c(C(F)(F)F)cccc12)[C@H]1CCCCN1` [MEFLOQUINE], the IC50 was found to be 0.0023 µg/mL (≈ 0.00608 µM) in the experiment with Plasmodium falciparum [1]; 0.016 µg/mL (≈ 0.0423 µM) in the experiment on Plasmodium falciparum [2]; 0.0199 µg/mL (≈ 0.0526 µM) with Plasmodium falciparum [9]; 0.0174 µg/mL (≈ 0.046 µM) with Plasmodium falciparum [3]; 0.0097 µg/mL (≈ 0.0256 µM) with Plasmodium falciparum [4]; 0.0089 µg/mL (≈ 0.0235 µM) in the experiment on Plasmodium falciparum [10]. Moreover, the IC50 in the experiment with Plasmodium falciparum [6] was 0.0437 µg/mL (≈ 0.116 µM); with Plasmodium falciparum [8], 0.0328 µg/mL (≈ 0.0867 µM); in the experiment on Plasmodium falciparum [7], 0.0162 µg/mL (≈ 0.0428 µM).
Turning to `C=CC1CN2CC[C@H]1C[C@H]2[C@H](O)c1ccnc2ccc(OC)cc12` (single isomer, unassigned) [QUININE], the 50% inhibitory concentration (IC50) with Plasmodium falciparum [1] came to 0.036 µg/mL (≈ 0.111 µM); in the experiment with Plasmodium falciparum [2], 0.0119 µg/mL (≈ 0.0367 µM); in the experiment with Plasmodium falciparum [9], 0.0113 µg/mL (≈ 0.0348 µM); in the experiment on Plasmodium falciparum [3], 0.162 µg/mL (≈ 0.5 µM); in the experiment with Plasmodium falciparum [10], 0.129 µg/mL (≈ 0.396 µM); in the experiment on Plasmodium falciparum [5], 5 ng/mL (≈ 0.0154 µM). Moreover, the IC50 in the experiment on Plasmodium falciparum [6] worked out at 0.0158 µg/mL (≈ 0.0487 µM); in the experiment with Plasmodium falciparum [8], 0.0149 µg/mL (≈ 0.0459 µM); in the experiment on Plasmodium falciparum [7], 0.167 µg/mL (≈ 0.516 µM).
Turning to `CC[C@H]1OC(=O)[C@H](C)[C@@H](O[C@H]2C[C@@](C)(OC)[C@@H](O)[C@H](C)O2)[C@H](C)[C@@H](O[C@@H]2O[C@H](C)C[C@H](N(C)C)[C@H]2O)[C@](C)(O)C[C@@H](C)CN(C)[C@H](C)[C@@H](O)[C@]1(C)O` [AZITHROMYCIN], the half-inhibitory concentration (IC50) with Plasmodium falciparum [1] stood at 5.5 µg/mL (≈ 7.34 µM); with Plasmodium falciparum [2] it was 14.4 µg/mL (≈ 19.2 µM); in the experiment on Plasmodium falciparum [9] it was 15.3 µg/mL (≈ 20.4 µM); with Plasmodium falciparum [3] it was 1.85 µg/mL (≈ 2.47 µM); in the experiment on Plasmodium falciparum [4], 4.49 µg/mL (≈ 5.99 µM); in the experiment with Plasmodium falciparum [10] it was 2.73 µg/mL (≈ 3.65 µM). For the same compound, the IC50 in the experiment on Plasmodium falciparum [5] was 3750 ng/mL (≈ 5 µM); with Plasmodium falciparum [6], 10.1 µg/mL (≈ 13.5 µM); with Plasmodium falciparum [8], 10.1 µg/mL (≈ 13.4 µM); with Plasmodium falciparum [7] it was 1.62 µg/mL (≈ 2.17 µM).
As to `C[C@H]1c2cccc(O)c2C(=O)C2=C(O)[C@]3(O)C(=O)C(C(N)=O)=C(O)[C@@H](N(C)C)[C@@H]3[C@@H](O)[C@@H]21.O` [DOXYCYCLINE], the IC50 in the experiment with Plasmodium falciparum [1] stood at 0.814 µg/mL; in the experiment on Plasmodium falciparum [2], 1.85 µg/mL; in the experiment on Plasmodium falciparum [9] it was 2.37 µg/mL; with Plasmodium falciparum [3], 1.86 µg/mL; in the experiment on Plasmodium falciparum [4], 2.13 µg/mL; with Plasmodium falciparum [10], 2.28 µg/mL. In addition, the IC50 in the experiment on Plasmodium falciparum [5] came out at 483 ng/mL; in the experiment with Plasmodium falciparum [6], 1.18 µg/mL; in the experiment with Plasmodium falciparum [8], 0.857 µg/mL; with Plasmodium falciparum [7], 2.41 µg/mL.
Take `CCc1nc(N)nc(N)c1-c1ccc(Cl)cc1` [PYRIMETHAMINE]: the IC50 in the experiment on Plasmodium falciparum [1] came out at 0.0119 µg/mL (≈ 0.0478 µM); in the experiment on Plasmodium falciparum [2] it was 0.0004 µg/mL (≈ 0.00161 µM); in the experiment with Plasmodium falciparum [4], 0.0376 µg/mL (≈ 0.151 µM); with Plasmodium falciparum [5] it was 0.1 ng/mL (≈ 0.000402 µM); with Plasmodium falciparum [8] it was 0.0005 µg/mL (≈ 0.00201 µM).

Values taken from ChEMBL document CHEMBL1143813, “Assessment and continued validation of the malaria SYBR green I-based fluorescence assay for use in malaria drug screening” (Antimicrob Agents Chemother, 2007).
